# KCNK9 block: human KCNK9 channel inhibition | Q9NPC2 | HEK293 KCNK9, FluxOR thallium flux fluorescence; stronger effect = lower value | B-score at 10 µM | actives 1.2% (n = 310,000) | AID 488922;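 active = ratio B-score over 3 SD below the library mean, with starting fluorescence within 5 SD of its mean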;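 also: negative B-score means less thallium flux so channel inhibition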
# KCNQ1 pot: potentiators or activators of human KCNQ1 potassium channel | P51787 | CHO-K1 KCNQ1, thallium flux FluxOR fluorescence; stronger effect = higher value | B-score at 10 µM | actives 0.35% (n = 310,000) | AID 2648;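 active = fluorescence ratio B-score, a plate-corrected score, at least three library SD, with initial intensity B-score within 5 SD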
#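 assay system = KCNQ1-transfected CHO-K1 cells | medium = assay buffer with matched DMSO | probe or stimulus = depolarizing K+/Tl+ stimulus, K2SO4 and Tl2SO4 each 12.5 mM in 5x stock | dosing = single dose | incubation = dye 90 min, compound 20 min, room temperature | detection = kinetic FluxOR fluorescence, 10 s baseline plus 110 s post-stimulus | evaluation = ratio B score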
# KCNK3 block: human KCNK3 channel inhibition, primary screen | O14649 | CHO-KCNK3 thallium flux, FluxOR fluorescence; stronger effect = lower value | B-score at 10 µM | actives 0.84% (n = 340,000);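 active = B-score under library mean minus 4 SD, starting fluorescence ratio at most library mean plus 5 SD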;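 also: more negative B-score means stronger inhibition of thallium flux through KCNK3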
# KCNQ1 inh: blocks the human KCNQ1 potassium channel | P51787 | CHO-K1 KCNQ1, FluxOR thallium flux fluorescence; stronger effect = higher value | AID 2642 | actives 1.3% (n = 310,000) | B-score at 10 µM;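 active = compounds whose thallium flux B-score, printed positive for inhibition, exceeds three library SD while starting fluorescence stays within three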;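 also: channel opened by potassium depolarization with thallium stimulus after 20 min compound exposure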
# hERG protect: shields human hERG channel from block by proarrhythmic agents. CHO-hERG, FluxOR thallium flux, dofetilide IC70 present. Q12809. activation (rescue from dofetilide block), less the hit threshold, % at 10 µM. actives 0.51% (n = 310,000);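 active = activation above the mean of controls blocked by dofetilide plus 5 SD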;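 also: thallium influx through hERG after potassium depolarization seen as dye fluorescence rise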
# Target sequence (Q12809 whole entry, looked up): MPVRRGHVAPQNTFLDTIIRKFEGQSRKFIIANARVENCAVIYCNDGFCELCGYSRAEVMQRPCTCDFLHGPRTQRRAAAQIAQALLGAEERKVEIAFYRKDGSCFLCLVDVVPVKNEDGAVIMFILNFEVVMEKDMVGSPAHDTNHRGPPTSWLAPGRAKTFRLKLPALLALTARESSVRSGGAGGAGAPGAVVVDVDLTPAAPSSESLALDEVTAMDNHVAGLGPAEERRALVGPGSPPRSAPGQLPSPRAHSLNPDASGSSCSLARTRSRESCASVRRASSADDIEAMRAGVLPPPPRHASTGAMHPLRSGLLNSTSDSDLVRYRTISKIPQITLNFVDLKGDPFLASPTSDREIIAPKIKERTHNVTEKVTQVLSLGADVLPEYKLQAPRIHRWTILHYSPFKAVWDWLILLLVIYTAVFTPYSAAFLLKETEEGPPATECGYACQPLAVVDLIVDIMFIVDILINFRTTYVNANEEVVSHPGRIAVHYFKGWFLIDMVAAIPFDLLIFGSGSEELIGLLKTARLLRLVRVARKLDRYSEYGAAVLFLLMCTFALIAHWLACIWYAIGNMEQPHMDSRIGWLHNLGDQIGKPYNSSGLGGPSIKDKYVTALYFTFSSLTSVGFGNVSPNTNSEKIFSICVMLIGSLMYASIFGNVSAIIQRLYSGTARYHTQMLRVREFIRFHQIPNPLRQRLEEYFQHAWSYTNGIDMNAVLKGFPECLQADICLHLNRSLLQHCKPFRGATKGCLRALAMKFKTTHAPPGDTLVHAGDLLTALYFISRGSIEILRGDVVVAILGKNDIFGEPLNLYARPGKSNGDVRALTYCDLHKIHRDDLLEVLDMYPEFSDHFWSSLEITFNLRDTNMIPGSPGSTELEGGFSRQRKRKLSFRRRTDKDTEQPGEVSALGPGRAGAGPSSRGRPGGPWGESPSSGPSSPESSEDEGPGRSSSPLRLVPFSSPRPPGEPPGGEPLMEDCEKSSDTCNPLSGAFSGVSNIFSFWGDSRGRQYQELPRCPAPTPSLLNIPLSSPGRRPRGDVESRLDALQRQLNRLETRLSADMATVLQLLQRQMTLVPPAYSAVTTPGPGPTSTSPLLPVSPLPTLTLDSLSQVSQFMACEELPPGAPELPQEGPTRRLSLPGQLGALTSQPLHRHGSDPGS
# KCNK9 block conf: confirmation of human KCNK9 potassium channel inhibitors; shares compounds with KCNK9 block; HEK293 KCNK9 cells, FluxOR thallium flux fluorescence; inhibition, % at 10 µM; actives 43% (n = 4,900); AID 492992;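 active = thallium signal inhibited by more than 5 SD of the compound-free buffer control wells, on both duplicate plates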;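 also: 0% = assay buffer control wells without compound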
# Kir2-1 spec: mouse Kir2.1 off-target activity of KCNK9 modulators; shares compounds with KCNK9 block; Kir2.1 cells, FluxOR thallium flux fluorescence; inhibition, % at 10 µM; actives 4% (n = 4,900);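 active = thallium signal drop more than 5 SD beyond the mean of the no-compound control wells, seen in both duplicate plates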;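 also: signal is fluorescence rise after thallium addition divided by baseline fluorescence; plate controls were assay buffer only for no effect and full block by chlorpromazine control for full effect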
# HEK293 Tl ctr: second counter-screen for KCNK9 modulators: effect in non-induced cells. shares compounds with KCNK9 block. non-induced KCNK9-HEK293, FluxOR thallium flux. inhibition, % at 10 µM. actives 40% (n = 4,900);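 active = thallium signal drop beyond 5 SD of the untreated control mean, on both duplicate plates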;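 also: plate controls were buffer only IC0 wells for no effect and SID17386958 at its maximal inhibitory level for full effect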
# Active calls of the source: *; i = inactive; . = no result shown; ! = a repeat was not active. Sampled rows, rich in hits. Any-hit rate of the full collection: about 3.1%.
SMILES,KCNK9 block,KCNQ1 pot,KCNK3 block,KCNQ1 inh,hERG protect,KCNK9 block conf,Kir2-1 spec,HEK293 Tl ctr
COc1ccc(CNc2nc3ccccc3n2Cc2ccc(C)cc2)cc1OC,-8.5*,i,i,i,-15,28%*,i,i
Cc1cccc(N=Nc2c(C)nn(-c3ccccc3)c2N)c1C,-9.3*,i,i,i,-5,34%*,i,i
COc1ccc(C(=O)COC(=O)C(CCSC)NS(=O)(=O)c2ccc(Cl)cc2)cc1 (stereo not given),i,i,i,i,-5,i,i,i
Cc1oc(-c2cccs2)nc1CN1CCC(c2ccccc2)CC1,i,i,i,i,-11,i,i,i
CCN1CCN(S(=O)(=O)c2ccc(Cl)c(C(=O)N(C)Cc3ccc(C(C)(C)C)cc3)c2)CC1,.,.,i,.,.,.,.,.
Cc1ccccc1OCC(=O)N1N=C(C(F)(F)F)CC1(O)C(C)(C)C (stereo not given),i,i,i,i,-11,.,.,.
Cc1nc2nc(-c3ccc(Cl)cc3)cn2nc1C,i,i,i,i,-3,.,.,.
O=C(NNC(=S)NC(=O)c1ccco1)c1ccc(F)cc1,i,i,i,i,-8,.,.,.
Cc1ccc(/C=N/N2CCN(C3c4ccccc4-c4ccccc43)CC2)s1,i,i,i,i,-5,i,i,i
CC(C)c1ccc(N2CC(C)(C)C2=O)cc1,i,i,i,i,-2,.,.,.
COc1ccccc1C/C(N)=N/OC(=O)COc1ccccc1C,i,i,i,i,-9,i,i,i
CCN(CC)CCN1C(=O)/C(=C\c2ccc(Cl)c([N+](=O)[O-])c2)SC1=Nc1ccc(OC)cc1,i,i,i,i,-19,.,.,.
COc1ccc(CNCC(O)(c2ccc(Cl)cc2)c2ccc(Cl)cc2)cc1OC,i,i,i,i,-19,.,.,.
C=CCn1c(SCC(=O)Nc2cc(C)on2)nc2sc(C)c(C)c2c1=O,i,i,i,i,-12,.,.,.
COC(=O)/N=C(/Cc1ccc(OC)cc1)c1ccc(OC)cc1,i,i,i,i,0,i,i,i
CCOC(=O)C1=C(N)c2ccccc2CC1C(C)C (stereo not given),i,i,i,i,-9,.,.,.
C=CCn1c(SCc2csc(C)n2)nc2sc3c(c2c1=O)CCC(C)C3 (stereo not given),i,i,i,i,-14,i,i,i
CC1CCN(C(=O)/C=C/c2ccc(C(C)(C)C)cc2)CC1,-9*,i,i,i,-15,62%*,i,50%*
O=C(Nc1nccs1)c1cc2sccc2n1Cc1ccc(F)cc1,i,i,i,i,-11,.,.,.
COc1ccc(N2CCN(Cc3csc(C)c3-c3ccc(C)cc3)CC2)cc1,i,i,i,i,-3,i,i,i
N#CCSc1nc2c(c(=O)n1Cc1ccco1)C1(CCCC1)Cc1ccccc1-2,-14*,i,i,6*,-4,54%*,i,33%*
O=C(c1ccc2c(=O)n3c(nc2c1)CCCCC3)N1CCN(C(c2ccccc2)c2ccccc2)CC1,i,i,i,i,-9,.,.,.
Fc1ccc(CN2CCN3CCCC3C2C2CCCCC2)cc1F (stereo not given),.,.,i,.,.,.,.,.
COC(=O)C1=C(C)NC(=O)NC1c1ccc(OCC(=O)N2CCCCC2)cc1 (stereo not given),i,i,i,i,-9,.,.,.
Cc1ccc(Cl)cc1NC1=C/C(=N\S(=O)(=O)c2cccs2)c2ccccc2C1=O,-8.3*,i,-10*!,i,-2,26%*,i,i
SMILES,KCNK9 block,KCNQ1 pot,KCNK3 block,KCNQ1 inh,hERG protect,KCNK9 block conf,Kir2-1 spec,HEK293 Tl ctr
Cc1ccc(S(=O)(=O)Nc2c(C(=O)O)[nH]c3ccccc23)c(C)c1,i,i,i,i,-8,.,.,.
Cc1ccc(-c2cc(-c3n[nH]c(=S)o3)c3ccccc3n2)cc1,i,15*,i,i,12*,i,i,i
CCOC(=O)C1(CCCc2ccccc2)CCN(C(=O)Cc2nonc2C)CC1,i,i,i,i,-3,i,i,i
CCCC[C@@H](CN[C@H](C)CNC)NCC1CCC(C(C)(C)C)CC1 (stereo not given in full),i,i,.,i,-17,.,.,.
CCn1c2ccccc2c2cc(N=C3SC(CC(=O)Nc4ccccc4OC)C(=O)N3C)ccc21 (stereo not given),i,i,i,i,0,.,.,.
COc1cccc(Cn2c(=O)ccc3ccccc32)c1,i,i,i,i,-9,.,.,.
O=C(c1ccccc1)c1coc(-c2ccccc2)c1,.,.,i,.,.,.,.,.
COc1ccc(-c2nc(-c3ccccc3)c(-c3cc([N+](=O)[O-])ccc3C)[nH]2)cc1OC,-12*,i,i,14*,-7,54%*,i,33%*
CCc1ccc(N(C(=O)c2snc(C(N)=O)c2N)C(C(=O)NCC2CCCO2)c2cccs2)cc1 (stereo not given),i,i,i,i,-18,i,i,i
Cc1nc(-c2cccc(S(=O)(=O)N3CCCCCC3)c2)cs1,i,i,i,i,-6,i,i,i
COc1cccc(C(=O)N2c3ccccc3Sc3ccccc32)c1,-11*,i,i,i,-8,58%*,i,48%*
COC(=O)C(Cc1c[nH]c2ccccc12)NC(=O)C(C)C (stereo not given),i,i,i,i,-6,.,.,.
CCCCC[C@H]1CN(Cc2ccccc2)C(=O)[C@@H]1CC(=O)NCc1ccc(OC)cc1,i,i,i,i,-8,i,i,28%*
Cc1ccc(C(C)NC(=O)c2cc3cc(Br)ccc3oc2=N)cc1 (stereo not given),i,i,i,7*,-22,i,i,i
COc1ccc(-c2ocnc2C(=O)NCc2nn(-c3ccccc3)nc2C)cc1,i,i,i,i,-12,i,i,i
O=C(NCc1ccco1)C12CC3CC(CC(C3)C1)C2,i,i,i,i,0,.,.,.
O=Cc1cc(CCC(=O)O)ccc1O,i,i,i,i,-5,.,.,.
CC(c1ccccc1)N(CC(=O)NC1CCCCC1)S(=O)(=O)c1cccc(C(F)(F)F)c1 (stereo not given),-8.2*,i,i,i,-9,49%*,i,47%*
Cc1ccc(C)c(-c2csc(NC(=O)C3=COCCO3)n2)c1,-8.3*,i,i,i,-23,i,i,38%*
